Test results: ChEMBL document CHEMBL1150264, “Design and microwave-assisted synthesis of novel macrocyclic peptides active at melanocortin receptors: discovery of potent and selective hMC5R receptor antagonists” (J Med Chem, 2008)
Activity calls are given as the source filed them. The rule behind the calls is not given here.

Columns and labels:
[1] = target: T1, Melanocyte-stimulating hormone receptor (Homo sapiens, UniProt Q01726); assay: Displacement of [125I]-[Nle4, D-Phe7]alpha-MSH from human melanocortin 1 receptor expressed in HEK293 cells; format: cell-based
How it was run: (§1)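 Whole HEK293 cells stably expressing each hMCR, seeded 48 h before assay (50000 cells/well), washed in MEM with 25 mM bicarbonate. Cells incubated 40 min at 37 °C with unlabeled peptide plus [125I]-NDP-α-MSH (33.06 pM, 20000 cpm/well) in MEM, 25 mM HEPES pH 7.4, 0.2% BSA, 1 mM 1,10-phenanthroline, leupeptin, bacitracin. Cells washed, lysed with NaOH/Triton X-100, and gamma-counted. IC50 by nonlinear fit, two experiments in triplicate […].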
Target sequence in this assay (Q01726 whole entry): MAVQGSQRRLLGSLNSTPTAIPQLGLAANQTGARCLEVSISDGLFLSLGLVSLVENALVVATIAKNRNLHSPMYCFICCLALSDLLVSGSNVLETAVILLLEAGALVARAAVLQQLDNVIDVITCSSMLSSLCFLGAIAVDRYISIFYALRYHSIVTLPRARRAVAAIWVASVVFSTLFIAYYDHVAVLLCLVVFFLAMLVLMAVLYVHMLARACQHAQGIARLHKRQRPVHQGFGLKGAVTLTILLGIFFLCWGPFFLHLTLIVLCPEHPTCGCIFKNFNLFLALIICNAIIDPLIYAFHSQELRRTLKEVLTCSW

[2] = target: T1, Melanocyte-stimulating hormone receptor; assay: Agonist activity at human melanocortin 1 receptor expressed in HEK293 cells assessed as cAMP accumulation; format: functional, cell-based
How it was run: (§2)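 Stably transfected HEK293 cells seeded 48 h before assay (50000 cells/well), rinsed, preincubated 1 min at 37 °C in Earle's balanced salt solution with 0.5 mM IBMX, then given peptide at varying concentrations for 3 min at 37 °C. Stopped with ice-cold Tris/EDTA and boiling 7 min. cAMP measured by [3H]cAMP competition for PKA against a standard curve. EC50 by nonlinear least-squares fit, mean of two experiments in triplicate.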
Target sequence in this assay (Q01726 whole entry): as above

Melanocortin receptor 3 [3] = target: T2, Melanocortin receptor 3 (Homo sapiens, UniProt P41968); assay: Displacement of [125I]-[Nle4, D-Phe7]alpha-MSH from human melanocortin 3 receptor expressed in HEK293 cells; format: cell-based; how it was run: as §1
T2 sequence (P41968 whole entry): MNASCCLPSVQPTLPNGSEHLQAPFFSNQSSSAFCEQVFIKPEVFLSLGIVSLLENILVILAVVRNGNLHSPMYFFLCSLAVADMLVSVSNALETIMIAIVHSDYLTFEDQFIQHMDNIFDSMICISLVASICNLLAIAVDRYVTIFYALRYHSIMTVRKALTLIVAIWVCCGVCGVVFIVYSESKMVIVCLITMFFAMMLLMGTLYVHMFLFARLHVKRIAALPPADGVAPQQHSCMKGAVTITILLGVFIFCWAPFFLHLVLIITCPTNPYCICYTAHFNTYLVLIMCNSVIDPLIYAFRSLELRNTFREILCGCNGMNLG

Melanocortin receptor 3 [4] = target: T2, Melanocortin receptor 3; assay: Agonist activity at human melanocortin 3 receptor expressed in HEK293 cells assessed as cAMP accumulation; format: functional, cell-based; how it was run: as §2
[5] = target: T1, Melanocyte-stimulating hormone receptor; assay: Agonist activity at human melanocortin 1 receptor expressed in HEK293 cells assessed as cAMP accumulation at 10 uM realtive to MT2; format: functional, cell-based
How it was run: (§3)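 cAMP accumulation assay in stably transfected HEK293 cells: 0.5 mM IBMX preincubation, 3 min ligand exposure at 37 °C, [3H]cAMP/PKA binding read-out against a standard curve. The cAMP produced at 10 μM ligand is expressed as percent of that produced by 10 μM MT-II (% max effect).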
Target sequence in this assay (Q01726 whole entry, looked up): as the sequence (Q01726 whole entry) above

Melanocortin receptor 3 [6] = target: T2, Melanocortin receptor 3; assay: Agonist activity at human melanocortin 3 receptor expressed in HEK293 cells assessed as cAMP accumulation at 10 uM realtive to MT2; format: functional, cell-based; how it was run: as §3
Melanocortin receptor 4 [7] = target: T3, Melanocortin receptor 4 (Homo sapiens, UniProt P32245); assay: Agonist activity at human melanocortin 4 receptor expressed in HEK293 cells assessed as cAMP accumulation at 10 uM realtive to MT2; format: functional, cell-based; how it was run: as §3
T3 sequence (P32245 whole entry): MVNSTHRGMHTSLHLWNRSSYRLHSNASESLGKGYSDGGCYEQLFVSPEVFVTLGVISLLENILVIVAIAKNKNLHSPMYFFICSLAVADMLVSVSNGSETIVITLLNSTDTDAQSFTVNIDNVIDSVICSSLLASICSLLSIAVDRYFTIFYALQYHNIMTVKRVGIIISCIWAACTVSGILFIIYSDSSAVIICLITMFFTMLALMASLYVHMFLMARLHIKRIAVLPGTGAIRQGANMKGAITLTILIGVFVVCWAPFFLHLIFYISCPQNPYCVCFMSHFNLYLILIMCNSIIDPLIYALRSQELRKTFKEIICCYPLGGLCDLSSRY

Melanocortin receptor 5 [8] = target: T4, Melanocortin receptor 5 (Homo sapiens, UniProt P33032); assay: Agonist activity at human melanocortin 5 receptor expressed in HEK293 cells assessed as cAMP accumulation at 10 uM realtive to MT2; format: functional, cell-based; how it was run: as §3
T4 sequence (P33032 whole entry): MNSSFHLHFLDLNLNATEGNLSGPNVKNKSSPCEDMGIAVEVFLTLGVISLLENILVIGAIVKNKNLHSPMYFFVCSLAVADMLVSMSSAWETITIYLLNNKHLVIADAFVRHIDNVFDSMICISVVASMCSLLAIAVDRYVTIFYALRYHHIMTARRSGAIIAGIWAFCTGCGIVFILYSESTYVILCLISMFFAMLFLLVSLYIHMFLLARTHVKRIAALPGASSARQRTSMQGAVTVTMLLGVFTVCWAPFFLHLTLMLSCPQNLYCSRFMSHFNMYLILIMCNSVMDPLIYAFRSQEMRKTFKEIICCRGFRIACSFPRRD

Melanocortin receptor 3 [9] = target: T2, Melanocortin receptor 3; assay: Agonist activity at human melanocortin 3 receptor expressed in HEK293 cells assessed as cAMP accumulation at 10 uM; format: functional, cell-based; how it was run: as §3
Melanocortin receptor 4 [10] = target: T3, Melanocortin receptor 4; assay: Displacement of [125I]-[Nle4, D-Phe7]alpha-MSH from human melanocortin 4 receptor expressed in HEK293 cells at 10 uM; format: cell-based
Melanocortin receptor 4 [11] = target: T3, Melanocortin receptor 4; assay: Agonist activity at human melanocortin 4 receptor expressed in HEK293 cells assessed as cAMP accumulation at 10 uM; format: functional, cell-based; how it was run: as §3
Melanocortin receptor 5 [12] = target: T4, Melanocortin receptor 5; assay: Agonist activity at human melanocortin 5 receptor expressed in HEK293 cells assessed as cAMP accumulation at 10 uM; format: functional, cell-based; how it was run: as §3
[13] = target: T1, Melanocyte-stimulating hormone receptor; assay: Displacement of [125I]-[Nle4, D-Phe7]alpha-MSH from human melanocortin 1 receptor expressed in HEK293 cells at 10 uM; format: cell-based
Target sequence in this assay (Q01726 whole entry, looked up): as the sequence (Q01726 whole entry) above

[14] = target: T1, Melanocyte-stimulating hormone receptor; assay: Agonist activity at human melanocortin 1 receptor expressed in HEK293 cells assessed as cAMP accumulation at 10 uM; format: functional, cell-based; how it was run: as §3
Target sequence in this assay (Q01726 whole entry, looked up): as the sequence (Q01726 whole entry) above

Melanocortin receptor 3 [15] = target: T2, Melanocortin receptor 3; assay: Displacement of [125I]-[Nle4, D-Phe7]alpha-MSH from human melanocortin 3 receptor expressed in HEK293 cells at 10 uM; format: cell-based
Melanocortin receptor 5 [16] = target: T4, Melanocortin receptor 5; assay: Displacement of [125I]-[Nle4, D-Phe7]alpha-MSH from human melanocortin 5 receptor expressed in HEK293 cells at 10 uM; format: cell-based
Melanocortin receptor 5 [17] = target: T4, Melanocortin receptor 5; assay: Displacement of [125I]-[Nle4, D-Phe7]alpha-MSH from human melanocortin 5 receptor expressed in HEK293 cells; format: cell-based; how it was run: as §1

Activity [5] | Activity (Melanocortin receptor 3 [6]) | Activity (Melanocortin receptor 4 [7]) | Activity (Melanocortin receptor 5 [8]) | Activity (Melanocortin receptor 3 [9]) | Activity (Melanocortin receptor 4 [10]) | Activity (Melanocortin receptor 4 [11]) | Activity (Melanocortin receptor 5 [12]) | Activity [13] | Activity [14] | Activity (Melanocortin receptor 3 [15]) | Activity (Melanocortin receptor 5 [16]) | SMILES | other results
– | – | – | – | – | – | – | – | – | – | – | – | NC(=O)[C@@H]1CSc2ccc([N+](=O)[O-])cc2C(=O)N[C@@H](Cc2cnc[nH]2)C(=O)N[C@@H](Cc2ccc(N)cc2)C(=O)N[C@@H](CCCN=C(N)N)C(=O)N[C@@H](Cc2c[nH]c3ccccc23)C(=O)N1 | IC50 ([1]; hek293): > 10000 nM; EC50 ([2]; hek293): > 1000 nM; IC50 (Melanocortin receptor 3 [3]; hek293): > 1000 nM; EC50 (Melanocortin receptor 3 [4]; hek293): 150 nM
100% | 100% | 100% | 100% | – | – | – | – | – | – | – | – | N=C(N)NCCC[C@@H]1NC(=O)[C@@H](Cc2ccccc2)NC(=O)[C@H](Cc2cnc[nH]2)NC(=O)c2cc([N+](=O)[O-])ccc2SC[C@@H](C(N)=O)NC(=O)[C@H](Cc2c[nH]c3ccccc23)NC1=O | –
> 100% | 0% | 0% | 0% | inactive | inactive | inactive | inactive | – | – | – | – | N=C(N)NCCC[C@@H]1NC(=O)[C@@H](Cc2ccc3ccccc3c2)NC(=O)[C@H](Cc2cnc[nH]2)NC(=O)c2cc([N+](=O)[O-])ccc2SC[C@@H](C(N)=O)NC(=O)[C@H](Cc2c[nH]c3ccccc23)NC1=O | –
0% | 0% | 0% | 0% | inactive | inactive | inactive | inactive | inactive | inactive | inactive | inactive | N=C(N)NCCC[C@@H]1NC(=O)[C@@H](Cc2ccccc2)NC(=O)[C@H](Cc2cnc[nH]2)NC(=O)c2cc([N+](=O)[O-])ccc2SC[C@@H](C(N)=O)NC(=O)[C@@H](Cc2ccccc2)NC1=O | –
0% | 0% | 0% | 0% | inactive | inactive | inactive | inactive | inactive | inactive | inactive | inactive | N=C(N)NCCC[C@@H]1NC(=O)[C@@H](Cc2ccccc2)NC(=O)[C@H]2C[C@@H](O)CN2C(=O)c2cc([N+](=O)[O-])ccc2SC[C@@H](C(N)=O)NC(=O)[C@H](Cc2c[nH]c3ccccc23)NC1=O | –
110% | > 100% | 3% | 0% | – | – | inactive | inactive | – | – | – | – | N=C(N)NCCC[C@@H]1NC(=O)[C@@H](Cc2ccccc2)NC(=O)[C@H](Cc2cnc[nH]2)NC(=O)c2cc([N+](=O)[O-])ccc2SC[C@@H](C(N)=O)NC(=O)[C@H](Cc2ccc3ccccc3c2)NC1=O | –
0% | 0% | 0% | 0% | inactive | inactive | inactive | inactive | inactive | inactive | inactive | inactive | NCCC[C@@H]1NC(=O)[C@@H](Cc2ccccc2)NC(=O)[C@H](Cc2cnc[nH]2)NC(=O)c2cc([N+](=O)[O-])ccc2SC[C@@H](C(N)=O)NC(=O)[C@H](Cc2c[nH]c3ccccc23)NC1=O | –
0% | 0% | 0% | 0% | inactive | inactive | inactive | inactive | inactive | inactive | – | inactive | N=C(N)NCCC[C@H]1NC(=O)[C@@H](Cc2ccccc2)NC(=O)[C@H](Cc2cnc[nH]2)NC(=O)c2cc([N+](=O)[O-])ccc2SC[C@@H](C(N)=O)NC(=O)[C@H](Cc2c[nH]c3ccccc23)NC1=O | IC50 (Melanocortin receptor 3 [3]): > 10000 nM
9% | 5% | 0% | 0% | – | inactive | inactive | inactive | – | – | – | inactive | N=C(N)NCCC[C@@H]1NC(=O)[C@H](Cc2ccc(N)cc2)NC(=O)[C@H](Cc2cnc[nH]2)NC(=O)c2cc([N+](=O)[O-])ccc2SC[C@@H](C(N)=O)NC(=O)[C@H](Cc2c[nH]c3ccccc23)NC1=O | –
– | – | – | – | – | – | – | – | – | – | – | – | NC(=O)[C@@H]1CSc2ccc([N+](=O)[O-])cc2C(=O)N[C@@H](Cc2cnc[nH]2)C(=O)N[C@H](Cc2ccc3ccccc3c2)C(=O)N[C@@H](CCCN=C(N)N)C(=O)N[C@@H](Cc2c[nH]c3ccccc23)C(=O)N1 | IC50 [1]: 760 nM; EC50 [2]: > 10000 nM; IC50 (Melanocortin receptor 3 [3]): 190 nM; IC50 (Melanocortin receptor 5 [17]): 760 nM
0% | 0% | 0% | 0% | inactive | inactive | inactive | inactive | inactive | inactive | – | inactive | NCCCC[C@@H]1NC(=O)[C@@H](Cc2ccccc2)NC(=O)[C@H](Cc2cnc[nH]2)NC(=O)c2cc([N+](=O)[O-])ccc2SC[C@@H](C(N)=O)NC(=O)[C@H](Cc2c[nH]c3ccccc23)NC1=O | IC50 (Melanocortin receptor 3 [3]): > 1000 nM
0% | 0% | 0% | 0% | inactive | inactive | inactive | inactive | inactive | inactive | inactive | inactive | N=C(N)NCCC[C@@H]1NC(=O)[C@H](CCCNC(N)=O)NC(=O)[C@H](Cc2cnc[nH]2)NC(=O)c2cc([N+](=O)[O-])ccc2SC[C@@H](C(N)=O)NC(=O)[C@H](Cc2c[nH]c3ccccc23)NC1=O | –
0% | 75% | 0% | 0% | – | inactive | inactive | inactive | inactive | inactive | – | inactive | N=C(N)NCCC[C@@H]1NC(=O)[C@@H](Cc2ccccc2)NC(=O)[C@H](Cc2cnc[nH]2)NC(=O)c2cc([N+](=O)[O-])ccc2SC[C@@H](C(N)=O)NC(=O)[C@@H](Cc2ccc3ccccc3c2)NC1=O | –
0% | 0% | 0% | 0% | inactive | inactive | inactive | inactive | – | inactive | inactive | inactive | N=C(N)NCCC[C@@H]1NC(=O)[C@@H](Cc2ccccc2)NC(=O)[C@H]2CCCN2C(=O)c2cc([N+](=O)[O-])ccc2SC[C@@H](C(N)=O)NC(=O)[C@H](Cc2c[nH]c3ccccc23)NC1=O | IC50 ([1]; hek293): > 1500 nM
0% | 0% | 0% | 0% | inactive | inactive | inactive | inactive | – | inactive | inactive | inactive | N=C(N)NCCC[C@@H]1NC(=O)[C@@H](Cc2ccccc2)NC(=O)[C@H](Cc2cnc[nH]2)NC(=O)c2cc([N+](=O)[O-])ccc2SC[C@@H](C(N)=O)NC(=O)[C@H](Cc2ccccc2)NC1=O | IC50 [1]: > 1000 nM
– | – | – | – | – | – | – | – | – | – | – | – | NC(=O)[C@@H]1CSc2ccc([N+](=O)[O-])cc2C(=O)N[C@@H](Cc2cnc[nH]2)C(=O)N[C@H](Cc2ccccc2)C(=O)N[C@@H](CCCN=C(N)N)C(=O)N[C@H](Cc2ccc3ccccc3c2)C(=O)N1 | IC50 (Melanocortin receptor 3 [3]): > 8000 nM; EC50 (Melanocortin receptor 3 [4]): 330 nM
